According to ChEMBL document CHEMBL1123812, “Pyrroloisoquinoline antidepressants. 2. In-depth exploration of structure-activity relationships” (J Med Chem, 1987):
The source made the active and inactive calls.

Assays:
[1] = target: Norepinephrine transporter (Rattus norvegicus, UniProt Q9WTR4); assay: Inhibition of uptake of tritiated norepinephrine (NE) in rat synaptosomes; assay type: subcellular, Brain
[2] = target: Muscarinic acetylcholine receptor (Rattus norvegicus) (UniProt P08482+P08483+P08485+P08911+P10980); assay: Binding affinity towards Muscarinic acetylcholine receptor at 1.0 uM concentration; assay type: protein assay
[3] = species on record: Mus musculus; assay: Gross behavioral effects ascertained in mice; S indicates significant stimulant properties.; assay type: functional, organism-based
Method in brief: (§1)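 Male Swiss Webster mice, 18–24 g, three per dose, given ip doses of 1, 3, 10, 30, 100 and 300 mg/kg. Observed for gross behavior and held for 4 days. Scored as weak (W), stimulant (S), depressant (D) or convulsant (C).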

[4] = species on record: Mus musculus; assay: Antagonism of tetrabenazine (TBZ)-induced depression in mice measured for ptosis; assay type: functional; settings: Mus musculus; read-out: ED50
Method in brief: (§2)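 Nonfasted male Swiss Webster mice, 18–24 g, ten per dose level and in saline controls. Test compound given ip 30 min before tetrabenazine 32 mg/kg ip; dose expressed as free base. Motor activity and ptosis scored. Control response ≤90% corrected by Abbott's formula.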

[5] = target: D(1A) dopamine receptor (Rattus norvegicus, UniProt P18901); assay: Binding affinity towards Dopamine receptor D1
[6] = species on record: Mus musculus; assay: Antagonism of tetrabenazine (TBZ)-induced depression measured in mice by motor activity; assay type: functional; settings: Mus musculus; read-out: ED50; method in brief: as §2
[7] = target: T1, Adrenergic receptor alpha-1 (Rattus norvegicus, UniProt P15823+P23944+P43140); assay: Binding affinity towards alpha-1 adrenergic receptor; assay type: protein assay
T1 sequence (P15823 whole entry): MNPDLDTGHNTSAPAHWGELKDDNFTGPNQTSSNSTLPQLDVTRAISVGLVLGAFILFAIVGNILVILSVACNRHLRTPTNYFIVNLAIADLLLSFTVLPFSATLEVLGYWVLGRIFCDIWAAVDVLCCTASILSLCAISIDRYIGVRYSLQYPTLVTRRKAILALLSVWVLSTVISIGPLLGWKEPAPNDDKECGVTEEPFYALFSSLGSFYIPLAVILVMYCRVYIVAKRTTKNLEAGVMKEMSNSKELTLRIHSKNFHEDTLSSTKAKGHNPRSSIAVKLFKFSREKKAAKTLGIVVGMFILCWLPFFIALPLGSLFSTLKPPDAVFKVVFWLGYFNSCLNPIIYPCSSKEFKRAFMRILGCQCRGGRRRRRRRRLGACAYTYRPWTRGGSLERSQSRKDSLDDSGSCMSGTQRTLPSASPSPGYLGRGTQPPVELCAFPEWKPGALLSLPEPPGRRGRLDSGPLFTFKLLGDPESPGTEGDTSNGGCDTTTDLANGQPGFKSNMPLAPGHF
T1 sequence (P23944 whole entry): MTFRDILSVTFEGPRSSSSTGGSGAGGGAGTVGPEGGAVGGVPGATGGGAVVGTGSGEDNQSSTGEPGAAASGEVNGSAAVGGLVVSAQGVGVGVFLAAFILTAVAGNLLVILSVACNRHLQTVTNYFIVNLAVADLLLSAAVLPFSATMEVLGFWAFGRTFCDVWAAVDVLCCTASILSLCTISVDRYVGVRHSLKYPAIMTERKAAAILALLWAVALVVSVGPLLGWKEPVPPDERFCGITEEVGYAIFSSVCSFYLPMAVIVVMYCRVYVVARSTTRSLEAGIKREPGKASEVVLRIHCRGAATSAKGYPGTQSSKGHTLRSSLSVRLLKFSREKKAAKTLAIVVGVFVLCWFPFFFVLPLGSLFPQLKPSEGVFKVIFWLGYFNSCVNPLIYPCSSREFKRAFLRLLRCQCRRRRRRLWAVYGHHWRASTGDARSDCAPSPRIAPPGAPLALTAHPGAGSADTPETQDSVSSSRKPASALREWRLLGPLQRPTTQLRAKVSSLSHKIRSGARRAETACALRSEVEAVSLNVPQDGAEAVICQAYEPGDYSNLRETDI
T1 sequence (P43140 whole entry): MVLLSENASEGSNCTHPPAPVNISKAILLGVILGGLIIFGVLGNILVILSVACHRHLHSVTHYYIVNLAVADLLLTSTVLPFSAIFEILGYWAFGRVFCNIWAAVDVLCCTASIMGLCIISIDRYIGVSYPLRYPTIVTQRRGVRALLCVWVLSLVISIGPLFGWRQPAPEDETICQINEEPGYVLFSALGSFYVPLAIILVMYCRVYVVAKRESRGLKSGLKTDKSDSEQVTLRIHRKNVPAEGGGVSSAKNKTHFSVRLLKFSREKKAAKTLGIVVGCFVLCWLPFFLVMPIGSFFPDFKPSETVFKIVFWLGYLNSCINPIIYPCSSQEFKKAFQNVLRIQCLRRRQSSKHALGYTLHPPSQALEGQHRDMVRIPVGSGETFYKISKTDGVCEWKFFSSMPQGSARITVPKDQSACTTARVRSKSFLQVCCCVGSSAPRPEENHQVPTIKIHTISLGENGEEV

[8] = target: D(2) dopamine receptor (Rattus norvegicus) (UniProt P61169); assay: Binding affinity towards dopamine receptor D2 at 1.0 uM concentration
Method in brief: (§3)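 Rat brain crude synaptic membranes in 20 mM NaHEPES pH 7.5. Ligands: α1 cortex […] 0.4 nM, nonspecific with (-)-NE 100 μM, 30 min at 25 °C. […] D2 striatum [3H]spiperone 0.05 nM with (+)-butaclamol 1 μM, 45 min at 37 °C. S1 cortex [3H]5-HT 1 nM plus glutathione and MgCl2, with 5-HT 10 μM, 20 min at 37 °C. […] Samples filtered on GF/B and counted.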

[9] = target: Adrenergic receptor alpha-2 (Rattus norvegicus) (UniProt P22086+P19328+P22909); assay: Binding affinity towards alpha-2 adrenergic receptor at 1.0 uM concentration; assay type: protein assay
[10] = target: Sodium-dependent dopamine transporter (Rattus norvegicus, UniProt P23977); assay: Inhibition of the uptake of tritiated dopamine (DA) in rat synaptosomes; assay type: subcellular, Brain
[11] = species on record: Mus musculus; assay: Gross behavioral effects ascertained in mice; W indicates weak stimulant or depressant activity of little significance.; assay type: functional, organism-based; method in brief: as §1
[12] = species on record: Rattus norvegicus; assay: Ability to inhibit the uptake of tritiated norepinephrine (NE) at 0.1 uM concentration; assay type: functional
Method in brief: (§4)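 Male Wistar rat brain synaptosomes (P2 fraction): hypothalamus for NE, striatum for DA, cerebral cortex for 5-HT. Buffer is Tris- or HEPES-buffered salt medium with glucose, ascorbate and nialamide, pH 7.4 at 37 °C. Preincubated 10 min at 37 °C with compound. Uptake started with [3H]NE 100–300 nM, [3H]DA 50–300 nM or [3H]5-HT 100–200 nM, incubated 3 min (DA) or 6–10 min (NE, 5-HT). Blanks held on ice. Filtered, counted by scintillation.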

[13] = target: Sodium-dependent serotonin transporter (Rattus norvegicus) (UniProt P31652); assay: Inhibition of tritiated serotonin(5-HT) uptake at 0.1 uM concentration; assay type: functional; method in brief: as §4
[14] = target: Sodium-dependent dopamine transporter (Rattus norvegicus) (UniProt P23977); assay: Inhibition of tritiated dopamine (DA) uptake at 0.1 uM concentration; assay type: functional; method in brief: as §4
[15] = target: Sodium-dependent serotonin transporter (Rattus norvegicus) (UniProt P31652); assay: Ability to inhibit the uptake of [3H]- serotonin(5-HT) 0.1 uM concentration at rat brain synaptosomes; assay type: functional, subcellular; method in brief: as §4
[16] = target: Norepinephrine transporter (Rattus norvegicus) (UniProt Q9WTR4); assay: Ability to inhibit the uptake of [3H]norepinephrine (NE) 0.1 uM concentration at rat brain synaptosomes; assay type: functional, subcellular; method in brief: as §4
[17] = species on record: Mus musculus; assay: Gross behavioral effects ascertained in mice; W/C indicates weak stimulant or depressant activity of little significance/ overt convulsant; assay type: functional, organism-based
Method in brief: (§5)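 Male Swiss Webster albino mice, 18–24 g, three per dose, given ip 1, 3, 10, 30, 100 and 300 mg/kg. Gross behaviour observed and held 4 days. Estimated LD50 range from lethality count on day 4. Scored as weak stimulant/depressant, significant stimulant, significant depressant or overt convulsant.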

[18] = system: Mus musculus; assay: Ability to antagonise intraperitoneal dose; inactive (<10% antagonism) at 30 mg/kg is represented as I-30.; assay type: functional, organism-based; design: dose 30 mg/kg; method in brief: as §2
[19] = species on record: Rattus norvegicus; assay: Ability to inhibit the uptake of tritiated dopamine (DA) 1 uM concentration; assay type: functional
Method in brief: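 Rat brain synaptosomal [3H]dopamine uptake: striatal P2 fraction, test compound at 1.00 μM. Preincubated at 37 °C, then 50–300 nM [3H]DA for 3 min. Blanks on ice. Filtration and scintillation counting; percent inhibition of control uptake.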

[20] = system: Mus musculus; assay: Ability to antagonise intraperitoneal dose; inactive (<10% antagonism) at 30 mgjkg is represented as I-30.; assay type: functional, organism-based; method in brief: as §2
[21] = species on record: Mus musculus; assay: Gross behavioral effects ascertained in mice; D indicates significant depressant properties.; assay type: functional, organism-based; method in brief: as §5
[22] = species on record: Mus musculus; assay: Gross behavioral effects ascertained in mice; C indicates overt convulsant; assay type: functional, organism-based; method in brief: as §1
[23] = target: D(1A) dopamine receptor (Rattus norvegicus) (UniProt P18901); assay: Binding affinity towards Dopamine receptor D1 at 1.0 uM concentration; method in brief: as §3
[24] = target: Serotonin 2 (5-HT2) receptor (Rattus norvegicus, UniProt P30994+P08909+P14842); assay: Binding affinity towards 5-hydroxytryptamine 2 receptor; assay type: protein assay
[25] = target: Adrenergic receptor alpha-1 (Rattus norvegicus) (UniProt P15823+P23944+P43140); assay: Binding affinity towards alpha-1 adrenergic receptor at 1.0 uM concentration; assay type: protein assay; method in brief: as §3
[26] = target: Serotonin 1 (5-HT1) receptor (Rattus norvegicus) (UniProt P28564+P30940+P19327+P28565); assay: Binding affinity towards serotonin S1 receptor at 1.0 uM; assay type: protein assay; method in brief: as §3
[27] = system: Mus musculus; assay: Ability to antagonise intraperitoneal administration; weakly active (>=10% and <=30% antagonism) at 30 mg/kg is represented as >30; assay type: functional; settings: ip; method in brief: as §2
[28] = target: D(2) dopamine receptor (Rattus norvegicus, UniProt P61169); assay: Binding affinity towards Dopamine receptor D2
Chain of D(2) dopamine receptor (P61169 whole entry): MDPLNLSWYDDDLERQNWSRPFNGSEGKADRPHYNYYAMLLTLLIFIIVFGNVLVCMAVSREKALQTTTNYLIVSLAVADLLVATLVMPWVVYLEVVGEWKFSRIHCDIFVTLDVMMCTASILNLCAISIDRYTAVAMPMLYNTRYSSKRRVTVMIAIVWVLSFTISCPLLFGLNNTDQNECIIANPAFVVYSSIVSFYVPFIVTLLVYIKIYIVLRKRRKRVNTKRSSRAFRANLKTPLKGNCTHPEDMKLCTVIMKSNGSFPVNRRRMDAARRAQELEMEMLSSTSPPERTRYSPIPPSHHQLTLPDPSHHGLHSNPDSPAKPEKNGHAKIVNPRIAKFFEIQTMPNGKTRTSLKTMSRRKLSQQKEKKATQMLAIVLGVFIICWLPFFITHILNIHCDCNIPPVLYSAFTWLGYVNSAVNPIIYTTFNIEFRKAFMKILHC

Chain of Norepinephrine transporter (Q9WTR4 whole entry): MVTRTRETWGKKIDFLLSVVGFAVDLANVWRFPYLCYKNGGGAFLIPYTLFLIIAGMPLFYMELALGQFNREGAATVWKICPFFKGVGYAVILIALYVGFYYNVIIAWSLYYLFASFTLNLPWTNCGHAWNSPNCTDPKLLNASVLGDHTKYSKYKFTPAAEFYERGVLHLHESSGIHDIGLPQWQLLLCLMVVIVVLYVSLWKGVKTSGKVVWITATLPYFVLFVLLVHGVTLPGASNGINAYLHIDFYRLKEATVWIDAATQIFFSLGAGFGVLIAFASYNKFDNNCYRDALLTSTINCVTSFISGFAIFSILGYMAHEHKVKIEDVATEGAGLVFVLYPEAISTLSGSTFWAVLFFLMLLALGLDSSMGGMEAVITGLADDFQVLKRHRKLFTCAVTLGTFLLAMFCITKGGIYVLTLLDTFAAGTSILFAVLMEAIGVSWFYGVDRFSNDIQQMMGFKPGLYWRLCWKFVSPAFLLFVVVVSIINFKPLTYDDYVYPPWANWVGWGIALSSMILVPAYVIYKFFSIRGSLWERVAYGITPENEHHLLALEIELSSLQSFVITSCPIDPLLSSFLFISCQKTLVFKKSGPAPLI
Chain of Sodium-dependent dopamine transporter (P23977 whole entry): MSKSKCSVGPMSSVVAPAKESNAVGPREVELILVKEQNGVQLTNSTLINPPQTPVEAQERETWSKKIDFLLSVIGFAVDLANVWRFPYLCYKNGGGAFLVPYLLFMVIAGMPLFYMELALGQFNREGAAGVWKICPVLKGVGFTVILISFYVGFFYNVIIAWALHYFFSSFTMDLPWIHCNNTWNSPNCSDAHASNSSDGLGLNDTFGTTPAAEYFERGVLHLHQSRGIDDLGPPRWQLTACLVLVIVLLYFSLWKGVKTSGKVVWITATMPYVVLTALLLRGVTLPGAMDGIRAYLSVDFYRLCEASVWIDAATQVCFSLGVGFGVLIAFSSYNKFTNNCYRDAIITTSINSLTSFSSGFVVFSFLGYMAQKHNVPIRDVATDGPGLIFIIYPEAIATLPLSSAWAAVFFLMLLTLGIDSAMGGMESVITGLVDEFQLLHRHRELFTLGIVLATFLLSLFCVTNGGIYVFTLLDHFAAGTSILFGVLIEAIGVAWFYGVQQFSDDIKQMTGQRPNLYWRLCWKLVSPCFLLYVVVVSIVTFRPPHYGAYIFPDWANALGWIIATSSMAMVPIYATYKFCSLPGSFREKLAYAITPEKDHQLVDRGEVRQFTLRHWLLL
Chain of D(1A) dopamine receptor (P18901 whole entry): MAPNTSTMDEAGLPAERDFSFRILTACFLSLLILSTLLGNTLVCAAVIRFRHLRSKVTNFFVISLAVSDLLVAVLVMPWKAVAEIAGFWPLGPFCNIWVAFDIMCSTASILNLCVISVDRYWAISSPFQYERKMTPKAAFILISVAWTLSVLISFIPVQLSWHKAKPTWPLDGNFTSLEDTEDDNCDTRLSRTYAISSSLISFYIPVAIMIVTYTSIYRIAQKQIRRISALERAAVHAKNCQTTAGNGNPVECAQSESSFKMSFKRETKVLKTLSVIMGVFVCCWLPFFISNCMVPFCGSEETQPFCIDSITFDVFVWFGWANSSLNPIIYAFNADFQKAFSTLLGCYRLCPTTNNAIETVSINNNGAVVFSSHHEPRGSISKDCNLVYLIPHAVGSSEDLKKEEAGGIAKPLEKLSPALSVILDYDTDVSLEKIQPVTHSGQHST
Chain of D(2) dopamine receptor (Rattus norvegicus) (P61169 whole entry): as the sequence (P61169 whole entry) above
Chain of Sodium-dependent serotonin transporter (Rattus norvegicus) (P31652 whole entry): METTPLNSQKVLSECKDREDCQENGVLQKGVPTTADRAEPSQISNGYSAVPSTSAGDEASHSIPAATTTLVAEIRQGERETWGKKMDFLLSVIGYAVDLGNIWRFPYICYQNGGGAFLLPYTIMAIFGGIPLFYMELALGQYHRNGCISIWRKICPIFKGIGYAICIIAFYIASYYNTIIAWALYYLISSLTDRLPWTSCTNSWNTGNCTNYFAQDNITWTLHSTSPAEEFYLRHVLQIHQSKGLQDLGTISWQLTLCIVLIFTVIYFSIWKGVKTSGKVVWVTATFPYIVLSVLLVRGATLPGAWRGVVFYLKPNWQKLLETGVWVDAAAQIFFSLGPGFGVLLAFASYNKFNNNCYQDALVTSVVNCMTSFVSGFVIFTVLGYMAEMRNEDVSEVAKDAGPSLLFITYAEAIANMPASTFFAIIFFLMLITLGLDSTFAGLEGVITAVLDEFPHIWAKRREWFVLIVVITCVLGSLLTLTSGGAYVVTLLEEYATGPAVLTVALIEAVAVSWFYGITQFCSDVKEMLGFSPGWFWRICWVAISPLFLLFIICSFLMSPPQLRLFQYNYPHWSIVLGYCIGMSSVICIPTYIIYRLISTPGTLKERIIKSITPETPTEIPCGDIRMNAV
Chain of Norepinephrine transporter (Rattus norvegicus) (Q9WTR4 as listed by the source): as the sequence (Q9WTR4 whole entry) above
Chain of Sodium-dependent dopamine transporter (Rattus norvegicus) (P23977 whole entry): as the sequence (P23977 whole entry) above
Chain of D(1A) dopamine receptor (Rattus norvegicus) (P18901 whole entry): as the sequence (P18901 whole entry) above

| Structure (SMILES) | Ki [1] [nM] | ED50 [4] [mg/kg] | Ki [5] [nM] | ED50 [6] [mg/kg] | inhibition [8] [%] | Ki [10] [nM] | inhibition [13] [%] | ED50 [18] | other results |
| --- | --- | --- | --- | --- | --- | --- | --- | --- | --- |
| Br.Oc1ccc([C@@H]2CN3CCC[C@@H]3c3ccccc32)cc1O | 0.81 | 0.11 | > 1000 | 0.19 | 5 | 10.1 | – | – | inhibition [2]: 0%; behavior [3]: Stimulant; Ki [7]: 675 nM; inhibition [9]: 26% |
| Br.Oc1cc2c(cc1O)[C@@H]1CCCN1C[C@H]2c1ccccc1 | – | > 60 | 64 | > 60 | 19 | – | 0 | – | behavior [11]: Partial stimulant; Inhibition [12]: 35%; inhibition [14]: 22% |
| c1ccc2c(c1)CCN1CCC[C@@H]21 | – | – | – | – | – | – | – | inactive | inhibition [15]: -10%; inhibition [16]: 1%; behavior [17]: Weak/Overt convulsant; Inhibition [19]: 18%; ED50 [20]: inactive |
| Br.CC(=O)Nc1ccc([C@@H]2CN3CCC[C@@H]3c3ccccc32)cc1 | – | 0.042 | – | 0.037 | – | – | – | – | behavior [21]: Significant depressant |
| C[C@@]12CCCN1C[C@@H](c1ccccc1)c1ccccc12 | – | – | – | – | – | – | – | inactive | inhibition [15]: 23%; inhibition [16]: 2%; behavior [22]: Overt convulsant; Inhibition [19]: 25%; ED50 [20]: inactive |
| COc1ccc2c(c1)CN(C)CC2c1ccc(Cl)c(Cl)c1 (centres undefined) [DICLOFENSINE] | 8.8 | – | – | – | 27 | 10.9 | – | – | inhibition [23]: 38%; Ki [24]: 37 nM; inhibition [25]: -6%; inhibition [26]: 33% |
| Br.COc1cc2c(cc1OC)[C@@H]1CCCN1C[C@H]2c1ccccc1 | – | – | 452 | – | – | 106 | 10 | inactive | ED50 at 30 mg/kg [27]: > 30 mg/kg; behavior [22]: Convulsant; Ki [28]: 400 nM; Inhibition [12]: 16% |
| Br.COc1ccc2c(c1)[C@@H]1CCCN1C[C@H]2c1ccccc1 | 20.9 | 8 | – | ~40 | – | 38.9 | 21 | – | behavior [21]: Significant depressant |
